Assay results: ChEMBL document CHEMBL5058577, “EUbOPEN Chemogenomics Library 2 (Multiplex)” (2022)

Tested on: HEK-293T
Experiment: Multiplex assay against HEK293T
Format: toxicity, cell-based
Conditions: human
Outline: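 Hoechst33342, BioTracker Green Microtubule Cytoskeleton Dye, MitoTracker Red and Annexin V Alexa Fluor 680 were added to live cells at seeding, and imaging on a CQ1 microscope at 37°C and 5% CO2 followed compound addition. Gating by CellPathfinder machine learning separated cells into Hoechst high-intensity objects or normal cells, then normal cells into healthy, pyknosed or fragmented nuclei, then pyknosed cells into mitotic or apoptotic. Per cents of healthy-nucleus cells are reported for the tubulin, mitochondrial-mass and membrane-permeability phenotypes.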

[1] = 12 h, 1 µM, compound concentration 1 uM, replicate 1
[2] = 12 h, 1 µM, compound concentration 1 uM, replicate 2
[3] = 12 h, 10 µM, compound concentration 10 uM, replicate 1
[4] = 12 h, 10 µM, compound concentration 10 uM, replicate 2
[5] = 24 h, 1 µM, compound concentration 1 uM, replicate 1
[6] = 24 h, 1 µM, compound concentration 1 uM, replicate 2
[7] = 24 h, 10 µM, compound concentration 10 uM, replicate 1
[8] = 24 h, 10 µM, compound concentration 10 uM, replicate 2
[9] = 48 h, 1 µM, compound concentration 1 uM, replicate 1
[10] = 48 h, 1 µM, compound concentration 1 uM, replicate 2
[11] = 48 h, 10 µM, compound concentration 10 uM, replicate 1
[12] = 48 h, 10 µM, compound concentration 10 uM, replicate 2

## CC(C)c1noc(N2CCC(COc3ccc(-c4ccc(S(C)(=O)=O)cc4)nc3)CC2)n1 [GSK-1292263]
[1]
  Population Apoptotic (%): 37%
  Population Fragmented Nuclei (%): 8%
  Population Healthy Nuclei (%): 78%
  Population Hoechst High Intensity Objects (%): 5%
  Population Membrane Permeable-Phenotype (%): 0%
  Population Mitochondria Different-Phenotype (%): 42%
  Population Mitotic Cells (%): 62%
  Population Normal (%): 94%
  Population Pyknosed Nuclei (%): 12%
  Population Tubulin-Different-Phenotype (%): 32%
  Total Cell Count: 440
[2]
  Population Apoptotic (%): 25%
  Population Fragmented Nuclei (%): 6%
  Population Healthy Nuclei (%): 86%
  Population Hoechst High Intensity Objects (%): 6%
  Population Mitochondria Different-Phenotype (%): 53%
  Population Mitotic Cells (%): 74%
  Population Normal (%): 93%
  Population Pyknosed Nuclei (%): 7%
  Population Tubulin-Different-Phenotype (%): 13%
  Total Cell Count: 522
[3]
  Population Apoptotic (%): 50%
  Population Fragmented Nuclei (%): 6%
  Population Healthy Nuclei (%): 71%
  Population Hoechst High Intensity Objects (%): 13%
  Population Membrane Permeable-Phenotype (%): 0%
  Population Mitochondria Different-Phenotype (%): 69%
  Population Mitotic Cells (%): 50%
  Population Normal (%): 86%
  Population Pyknosed Nuclei (%): 22%
  Population Tubulin-Different-Phenotype (%): 55%
  Total Cell Count: 311
[4]
  Population Apoptotic (%): 43%
  Population Fragmented Nuclei (%): 7%
  Population Healthy Nuclei (%): 78%
  Population Hoechst High Intensity Objects (%): 16%
  Population Mitochondria Different-Phenotype (%): 77%
  Population Mitotic Cells (%): 56%
  Population Normal (%): 83%
  Population Pyknosed Nuclei (%): 13%
  Population Tubulin-Different-Phenotype (%): 40%
  Total Cell Count: 279
[5]
  Population Apoptotic (%): 23%
  Population Fragmented Nuclei (%): 8%
  Population Healthy Nuclei (%): 78%
  Population Hoechst High Intensity Objects (%): 5%
  Population Membrane Permeable-Phenotype (%): 0%
  Population Mitochondria Different-Phenotype (%): 27%
  Population Mitotic Cells (%): 76%
  Population Normal (%): 94%
  Population Pyknosed Nuclei (%): 12%
  Population Tubulin-Different-Phenotype (%): 25%
  Total Cell Count: 545
[6]
  Population Apoptotic (%): 25%
  Population Fragmented Nuclei (%): 7%
  Population Healthy Nuclei (%): 82%
  Population Hoechst High Intensity Objects (%): 3%
  Population Mitochondria Different-Phenotype (%): 29%
  Population Mitotic Cells (%): 74%
  Population Normal (%): 96%
  Population Pyknosed Nuclei (%): 9%
  Population Tubulin-Different-Phenotype (%): 9%
  Total Cell Count: 608
[7]
  Population Apoptotic (%): 64%
  Population Fragmented Nuclei (%): 8%
  Population Healthy Nuclei (%): 79%
  Population Hoechst High Intensity Objects (%): 8%
  Population Membrane Permeable-Phenotype (%): 0%
  Population Mitochondria Different-Phenotype (%): 58%
  Population Mitotic Cells (%): 35%
  Population Normal (%): 91%
  Population Pyknosed Nuclei (%): 12%
  Population Tubulin-Different-Phenotype (%): 49%
  Total Cell Count: 384
[8]
  Population Apoptotic (%): 46%
  Population Fragmented Nuclei (%): 11%
  Population Healthy Nuclei (%): 74%
  Population Hoechst High Intensity Objects (%): 10%
  Population Mitochondria Different-Phenotype (%): 59%
  Population Mitotic Cells (%): 53%
  Population Normal (%): 89%
  Population Pyknosed Nuclei (%): 13%
  Population Tubulin-Different-Phenotype (%): 28%
  Total Cell Count: 354
[9]
  Population Apoptotic (%): 22%
  Population Fragmented Nuclei (%): 10%
  Population Healthy Nuclei (%): 81%
  Population Hoechst High Intensity Objects (%): 3%
  Population Membrane Permeable-Phenotype (%): 1%
  Population Mitochondria Different-Phenotype (%): 23%
  Population Mitotic Cells (%): 77%
  Population Normal (%): 96%
  Population Pyknosed Nuclei (%): 8%
  Population Tubulin-Different-Phenotype (%): 14%
  Total Cell Count: 865
[10]
  Population Apoptotic (%): 23%
  Population Healthy Nuclei (%): 83%
  Population Hoechst High Intensity Objects (%): 1%
  Population Mitochondria Different-Phenotype (%): 14%
  Population Mitotic Cells (%): 76%
  Population Normal (%): 98%
  Population Pyknosed Nuclei (%): 5%
  Population Tubulin-Different-Phenotype (%): 10%
  Total Cell Count: 882
[11]
  Population Apoptotic (%): 32%
  Population Fragmented Nuclei (%): 10%
  Population Healthy Nuclei (%): 79%
  Population Hoechst High Intensity Objects (%): 10%
  Population Membrane Permeable-Phenotype (%): 0%
  Population Mitochondria Different-Phenotype (%): 50%
  Population Mitotic Cells (%): 67%
  Population Normal (%): 89%
  Population Pyknosed Nuclei (%): 9%
  Population Tubulin-Different-Phenotype (%): 28%
  Total Cell Count: 506
[12]
  Population Apoptotic (%): 30%
  Population Fragmented Nuclei (%): 13%
  Population Healthy Nuclei (%): 78%
  Population Hoechst High Intensity Objects (%): 5%
  Population Mitochondria Different-Phenotype (%): 37%
  Population Mitotic Cells (%): 69%
  Population Normal (%): 94%
  Population Pyknosed Nuclei (%): 8%
  Population Tubulin-Different-Phenotype (%): 18%
  Total Cell Count: 595
